The results in this text go back to ChEMBL document CHEMBL1806383, “Optimisation of pharmacokinetic properties to afford an orally bioavailable and selective V1A receptor antagonist” (Bioorg Med Chem Lett, 2011).

Molecules are shown by their SMILES.

The nature of data set [1]: Apparent permeability of the compound from apical to basolateral side of human Caco2 cells. In kind it is ADME, cell-based. Particulars: Caco-2. A general note: Passage across Caco-2 layers is used to estimate intestinal permeability.
Data set [2] is described as follows: Oral bioavailability in Sprague-Dawley rat at 10 mg/kg. In kind it is ADME, organism-based. Particulars: in vivo. The essentials:
(§1)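 Male Sprague–Dawley rat, oral 10 mg/kg in 0.5% (w/v) gelatin in 5% (w/v) mannitol.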

Data set [3] has as its system Rattus norvegicus. In words: Volume of distribution at steady state in Sprague-Dawley rat at 10 mg/kg, po. In kind it is ADME, organism-based. The arrangement: dose 10 mg/kg, route oral. Particulars: in vivo. The essentials:
as §1

Data set [4] in a line: Oral bioavailability in Sprague-Dawley rat at 5 mg/kg. It is filed as ADME, organism-based. The following applies: in vivo. The essentials:
(§2)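 Male Sprague–Dawley rat, oral 5 mg/kg in 0.5% (w/v) gelatin in 5% (w/v) mannitol.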

Data set [5] concerns Rattus norvegicus. In words: Volume of distribution at steady state in Sprague-Dawley rat at 5 mg/kg, po. Particulars: in vivo. In kind it is ADME, organism-based. The arrangement: dose 5 mg/kg, route oral. Summed up:
as §2

Data set [6] is described as follows: Volume of distribution at steady state in Sprague-Dawley rat at 1 mg/kg, iv and 5 mg/kg, po. Particulars: in vivo, read-out: Vdss. In kind it is ADME, organism-based. Summed up: (§3)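 Male Sprague–Dawley rats; iv 1 mg/kg in 30% DMA in saline and po 5 mg/kg in 0.5% (w/v) gelatin in 5% (w/v) mannitol.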
Data set [7] in a line: Cmax in Sprague-Dawley rat at 1 mg/kg, iv and 5 mg/kg, po. The following applies: in vivo. It is filed as ADME, organism-based. The essentials:
as §3

A short description of data set [8]: Tmax in Sprague-Dawley rat at 1 mg/kg, iv and 5 mg/kg, po. In kind it is ADME, organism-based. Particulars: in vivo. Summed up:
as §3

Data set [9] in a line: Volume of distribution at steady state in cynomolgus monkey at 1 mg/kg, iv and 3 mg/kg, po. In kind it is ADME, organism-based, Macaca fascicularis. The following applies: in vivo, read-out: Vdss. The essentials: (§4)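 Cynomolgus monkey; iv 1 mg/kg in 30% DMA in saline and po 3 mg/kg in 0.5% (w/v) gelatin in 5% (w/v) mannitol.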
The nature of data set [10]: Cmax in cynomolgus monkey at 1 mg/kg, iv and 3 mg/kg, po. In kind it is ADME, organism-based, Macaca fascicularis. Particulars: in vivo. The essentials:
as §4

Data set [11] in a line: Tmax in cynomolgus monkey at 1 mg/kg, iv and 3 mg/kg, po. It is filed as ADME, organism-based, Macaca fascicularis. The following applies: in vivo. Summed up:
as §4

Data set [12] is described as follows: Oral bioavailability in cynomolgus monkey at 3 mg/kg. It is filed as ADME, organism-based, Macaca fascicularis. The following applies: in vivo. The essentials:
as §4

A word on the Papp A→B: it is the apparent permeability from the apical to the basolateral side of a cell layer. For the compound `O=C(Cc1ccc(Cl)cc1)N[C@H](Cc1ccc(Cl)cc1)C(=O)N[C@H]1C[C@H]2CC[C@@H](C1)N2`, the apparent permeability from apical to basolateral (Papp A→B) in [1] is under 10 ×10⁻⁶ cm/s. Still for that read-out and setting: the same measure for `O=C(Cc1ccc(Cl)cc1)N[C@H](Cc1ccc(Cl)cc1)C(=O)NC1CCCNCC1` (some centres not stated): under 10 ×10⁻⁶ cm/s; for `O=C(Cc1ccc(Cl)cc1)N[C@H](Cc1ccc(Cl)cc1)C(=O)NC1CCNCC1`: under 10 ×10⁻⁶ cm/s.

Regarding `CN1CCC(NC(=O)[C@@H](Cc2ccc(Cl)cc2)NC(=O)Cc2ccc(Cl)cc2)CC1`, in data set [1], the Papp A→B was under 10 ×10⁻⁶ cm/s. Same read-out and setting: the same measure for `CN1CCN(CCCNC(=O)[C@@H](Cc2ccc(Cl)cc2)NC(=O)Cc2ccc(Cl)cc2)CC1`: under 10 ×10⁻⁶ cm/s; for `CN(C)CCCNC(=O)[C@@H](Cc1ccc(Cl)cc1)NC(=O)Cc1ccc(Cl)cc1`: under 10 ×10⁻⁶ cm/s. Same read-out and setting: the same measure for `CN(C)CCCNC(=O)[C@@H](Cc1ccc(Cl)cc1)NC(=O)C1(c2ccc(Cl)cc2)CC1`: under 10 ×10⁻⁶ cm/s; for `CCCNC(=O)[C@@H](Cc1ccc(Cl)cc1)NC(=O)Cc1ccc(Cl)cc1`: under 10 ×10⁻⁶ cm/s. What is called bioavailability is dose-corrected exposure relative to a reference, in per cent. With `O=C(Cc1ccc(Cl)cc1)N[C@H](Cc1ccc(Cl)cc1)C(=O)NCCCO`, the bioavailability in data set [2] came to 43%. This compound also gave a Vdss with Rattus norvegicus [3] of 2 L/kg. As to `CN(C)[C@H]1CC[C@H](NC(=O)[C@@H](Cc2ccc(Cl)cc2)NC(=O)Cc2ccc(Cl)cc2)CC1`, in data set [1], the Papp A→B was under 10 ×10⁻⁶ cm/s. On to `CN(C)[C@H]1CC[C@H](NC(=O)[C@@H](Cc2ccc(Cl)cc2)NC(=O)C2(c3ccc(Cl)cc3)CC2)CC1`, for which the apparent permeability from apical to basolateral (Papp A→B) in [1] was under 10 ×10⁻⁶ cm/s. This compound also registered a bioavailability in data set [4] of 17%. In the data set with Rattus norvegicus [5], this compound registered a Vdss of 9 L/kg. Turning to `COc1ccc(C[C@@H](NC(=O)C2(c3ccc(Cl)cc3)CC2)C(=O)N[C@H]2CC[C@H](N(C)C)CC2)cc1`, the apical-to-basolateral permeability (Papp A→B) in data set [1] was under 10 ×10⁻⁶ cm/s. Still for that read-out and setting: the same measure for `CN(C)[C@H]1CC[C@H](NC(=O)[C@@H](Cc2ccc(F)cc2)NC(=O)C2(c3ccc(Cl)cc3)CC2)CC1`: under 10 ×10⁻⁶ cm/s; for `CN(C)[C@H]1CC[C@H](NC(=O)[C@@H](Cc2ccc(Cl)cc2)NC(=O)C2(c3ccc(Cl)cc3)CCC2)CC1`: under 10 ×10⁻⁶ cm/s; for `CN(C)[C@H]1CC[C@H](NC(=O)[C@@H](Cc2ccc(Cl)cc2)NC(=O)C2(c3ccc(F)cc3)CCCC2)CC1`: under 10 ×10⁻⁶ cm/s.

The Cmax is the maximum level reached in the sampled fluid or tissue. Broadly, the Tmax is the time from dosing to the highest level. As for `CN(C)[C@H]1CC[C@H](NC(=O)[C@@H](Cc2ccc(Cl)cc2)NC(=O)C2(c3ccc(F)cc3)CC2)CC1`, in [1], the Papp A→B is under 10 ×10⁻⁶ cm/s. Also, the bioavailability in [4] came to 30%; in data set [12], 20%. The Vd in [6] stood at 11.8 L/kg; in [9], 6.4 L/kg. The results for the Cmax in data set [7] and in data set [10] were 35 ng/mL and 41 ng/mL, respectively. Besides, the Tmax in data set [8] worked out at 5.8 h; in [11] it was 2.7 h. In the case of `CN(C)[C@H]1CC[C@H](NC(=O)[C@@H](Cc2ccc(Cl)cc2)NC(=O)Cc2ccc(F)cc2)CC1`, the apical-to-basolateral permeability (Papp A→B) in [1] is under 10 ×10⁻⁶ cm/s. As for `O=C(Cc1ccc(Cl)cc1)N[C@H](Cc1ccc(Cl)cc1)C(=O)N[C@H]1CC[C@@H](O)CC1`, the Papp A→B in data set [1] is under 10 ×10⁻⁶ cm/s. Turning to `CC(CCO)NC(=O)[C@@H](Cc1ccc(Cl)cc1)NC(=O)Cc1ccc(Cl)cc1` (stereo in doubt; 17c), the Papp A→B in [1] was under 10 ×10⁻⁶ cm/s.

In the case of `O=C(Cc1ccc(Cl)cc1)N[C@H](Cc1ccc(Cl)cc1)C(=O)NC1CCCC(O)C1` (stereo in doubt; 17e), the Papp A→B in data set [1] was under 10 ×10⁻⁶ cm/s. On the same count and under the same terms, the same measure for `O=C(Cc1ccc(Cl)cc1)N[C@H](Cc1ccc(Cl)cc1)C(=O)NC1CCCCC1O` (stereo in doubt; 17h): over 20 ×10⁻⁶ cm/s.
